# Paper PMC3646928 (Peptides, 2013)
# Assays:
# protein-free HJ DNA = assay: Non-competitive HJ band shift; format: binding
# E. coli MG1655 cells = assay: Bacterial TUNEL assay; format: cell-based; settings: highest concentration tested, 1.5 hours
# Method in brief: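 E. coli MG1655 grown as for MIC testing: overnight culture diluted 1:100 in Mueller Hinton broth, grown to OD600 0.08–0.1, then exposed to peptide for 1.5 h. Cells pelleted and resuspended in 1× PBS. TdT labels 3′-OH ends with fluorescein-dUTP; TOTO-3 counterstains DNA. Flow cytometry (488 nm FITC, 633 nm APC; 50,000 events). TUNEL-positive expressed as fraction of TOTO-3-positive cells, normalized to DMSO-treated cells.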
Substance,shift of protein-free HJ DNA in EMSA (specific shift) (protein-free HJ DNA),TUNEL-positive cells (E. coli MG1655 cells) [%]
WRWYGGYWRW,Neither WRWYGGYWRW nor WYCRGGRCYW caused specific shifts at low peptide concentrations,
WYCRGGRCYW,Neither WRWYGGYWRW nor WYCRGGRCYW caused specific shifts at low peptide concentrations,
WRWYCR,,75.6 ± 2.2
KWWRGGRWWK,caused a change in the mobility of protein-free HJ DNA similar to shifts seen with (WRWYCR)2,
